Test results from ChEMBL document CHEMBL1144469, “Comprehensive analysis of the effects of ordinary nutrients on hepatitis C virus RNA replication in cell culture” (Antimicrob Agents Chemother, 2007).
Activity calls are given as the source filed them. The calls are words filed in the database; no cut-off is given here.

Legend:
Hepatitis C virus [1] = assay: Enhancement of HCV RNA replication in OR6 cells after 72 hrs by luciferase reporter assay; type: functional, organism-based; conditions: Hepacivirus hominis
How it was run: (§1)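 OR6 cells (HuH-7 carrying genome-length HCV-O genotype 1b RNA with a Renilla luciferase-NeoR fusion) are seeded in triplicate, 1.0–1.5 × 10^4 per well, and grown 24 h. Nutrients are then added for 72 h, or 24 h in the time course. Renilla luciferase is read from cell lysates and expressed as % of untreated cells. Liposoluble nutrients are carried in DMSO or ethanol at 0.1% final. EC50 is obtained by sigmoid regression.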

Hepatitis C virus [2] = assay: Antiviral activity against HCV assessed as inhibition of HCV RNA replication in OR6 cells after 72 hrs by luciferase reporter assay; type: functional, organism-based, Hepacivirus hominis; conditions: OR6, 72 h; how it was run: as §1
Hepatitis C virus [3] = assay: Antiviral activity against HCV assessed as suppression of HCV RNA replication in ORN/C-5B/KE/poly cells after 72 hrs by luciferase reporter assay; type: functional; conditions: Hepacivirus hominis
How it was run: (§2)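 Polyclonal HuH-7 lines carrying either genome-length (ORN/C-5B/KE/poly) or subgenomic (ORN/3-5B/KE/poly) HCV-O genotype 1b RNA with a Renilla luciferase reporter are kept in DMEM with 10% FBS and G418 300 μg/ml. They are treated as in the OR6 assay for 72 h. Renilla luciferase is then measured and expressed as % of untreated cells.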

[4] = Cytotoxicity against human OR6 cells after 72 hrs; type: cell-based; conditions: or6, 72 h
How it was run: (§3)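 For viability, OR6 cells are plated in triplicate and grown 24 h: 4.5–5 × 10^4 cells (72 h assay) or 1–1.5 × 10^4 cells (120 h assay). Nutrients are then applied for 72 or 120 h. Viable cells are counted by trypan blue exclusion and expressed as % of the untreated cell number.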

Hepatitis C virus [5] = assay: Antiviral activity against HCV assessed as suppression of HCV RNA replication in ORN/3-5B/KE/poly cells after 72 hrs by luciferase reporter assay; type: functional, organism-based; conditions: Hepacivirus hominis; how it was run: as §2
[6] = Cytotoxicity against human OR6 cells after 120 hrs by cell viability assay; type: cell-based; conditions: or6, 120 h; how it was run: as §3
Hepatitis C virus [7] = assay: Antiviral activity against HCV assessed as inhibition of HCV RNA replication in OR6 cells after 24 hrs by luciferase reporter assay; type: functional, organism-based; conditions: Hepacivirus hominis; how it was run: as §1
[8] = Cytotoxicity against human OR6 cells after 120 hrs; type: cell-based; conditions: or6, 120 h; how it was run: as §3
Hepatitis C virus [9] = assay: Antiviral activity against HCV assessed as inhibition of HCV RNA replication in OR6 cells at 50 uM after 120 hrs by luciferase reporter assay; type: functional, Hepacivirus hominis; conditions: OR6, 120 h
How it was run: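 The time course uses OR6 cells (HuH-7, genome-length HCV genotype 1b RL reporter), 0.5 × 10^4 cells per well in triplicate, grown 24 h before exposure. Treatment runs 120 h at the stated 50 μM. Renilla luciferase activity in lysates is given as % of untreated control.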

Hepatitis C virus [10] = assay: Enhancement of HCV RNA replication in ORN/3-5B/KE/poly cells after 72 hrs by luciferase reporter assay; type: functional, organism-based; conditions: Hepacivirus hominis; how it was run: as §2
Hepatitis C virus [11] = assay: Enhancement of HCV RNA replication in ORN/C-5B/KE/poly cells after 72 hrs by luciferase reporter assay; type: functional, organism-based; conditions: Hepacivirus hominis; how it was run: as §2

Compound	EC50 (Hepatitis C virus [2]) [µM]	Activity (Hepatitis C virus [1])	Activity (Hepatitis C virus [3])	Activity [4]	Activity (Hepatitis C virus [5])	Activity [6]	Activity [8]	further results
CC1=C(/C=C/C(C)=C/C=C/C(C)=C/CO)C(C)(C)CCC1		Active						
O=C1O[C@H]([C@@H](O)CO)C(O)=C1O		Active						
O=[Se](=O)(O)O		Active						
CCCCC/C=C\C/C=C\C/C=C\C/C=C\CCCC(=O)O [ARACHIDONIC ACID]	22.1							
C=C1CC[C@H](O)C/C1=C/C=C1\CCC[C@]2(C)[C@@H]([C@H](C)/C=C/[C@H](C)C(C)C)CC[C@@H]12 [ERGOCALCIFEROL]	3.8		Active	Non-toxic	Active	Non-toxic	Non-toxic	Activity (Hepatitis C virus [7]): Active
VITAMIN E		Active	Active					Activity (Hepatitis C virus [10]): inactive; Activity (Hepatitis C virus [11]): Active

The next lines start with results.

EC50 (Hepatitis C virus [2]) [µM]	Compound	Activity (Hepatitis C virus [1])	Activity (Hepatitis C virus [3])	Activity [4]	Activity (Hepatitis C virus [5])	Activity [6]	Activity [8]	further results
6.3	CC1=C(/C=C/C(C)=C/C=C/C(C)=C/C=C/C=C(C)/C=C/C=C(C)/C=C/C2=C(C)CCCC2(C)C)C(C)(C)CCC1 [BETA CAROTENE]		Active	Non-toxic	Active	Non-toxic	Non-toxic	Activity (Hepatitis C virus [7]): Active
37	CC/C=C\C/C=C\C/C=C\C/C=C\C/C=C\C/C=C\CCC(=O)O [DOCONEXENT]							
36.2	CC/C=C\C/C=C\C/C=C\C/C=C\C/C=C\CCCC(=O)O [ICOSAPENT]							
20.2	CCCCC/C=C\C/C=C\CCCCCCCC(=O)O [LINOLEIC ACID]		Active	Non-toxic	Active	Non-toxic	Non-toxic	inhibition at 50 µM (Hepatitis C virus [9]): 90%
